Experimental findings from ChEMBL document CHEMBL4130515, “Identification of Privileged Antichlamydial Natural Products by a Ligand-Based Strategy” (J Nat Prod, 2017) are described below.

Molecules are shown by their SMILES. In brackets after ≈: the same amount, converted by molar mass.

In data set [1] the test system is Chlamydia pneumoniae. Kind of data set: Antichlamydial activity against Chlamydia pneumoniae K7 infected in HL cells assessed as chlamydial inhibition at 50 uM after 70 hrs by fluorescent microscopic analysis. It is filed as functional. Summed up:
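Confluent HL cells infected with C. pneumoniae K7 at MOI 0.3 in medium with 1 μg/mL cycloheximide, centrifuged 500 rpm 1 h, then held at 37 °C for 1 h. At 2 h, compound added at 50 μM or DMSO vehicle. After 70 h at 37 °C, inclusions stained and counted in four fields per coverslip under a fluorescence microscope (20×). Inhibition % is relative to mean vehicle counts.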

The nature of data set [2]: (§1) Cytotoxicity against human HL cells assessed as cell viability at 50 uM after 72 hrs by resazurin dye based fluorescence assay relative to control. The note with it: HL cells, read-out: Activity. Put shortly:
(§2)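 HL cells grown overnight to confluence, then exposed to compound at 50 μM for 72 h at 37 °C, four parallel replicates. Read-out after 2 h with 20 μM resazurin in PBS, fluorescence at 570/590 nm (ex/em). Viability % is relative to cells in 0.25% DMSO medium. Usnic acid 50 μM as positive control.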

Data set [3] concerns Chlamydia pneumoniae. Kind of data set: Antichlamydial activity against Chlamydia pneumoniae K7 infected in HL cells after 70 hrs by fluorescent microscopic analysis. Format: functional, organism-based. Particulars: for IC50: K7, HL, 70 h. Put shortly: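 HL cells grown to confluence, infected with C. pneumoniae K7 at MOI 0.3 in medium with 1 μg/mL cycloheximide, centrifuged 500 rpm 1 h, then 37 °C 1 h. At 2 h, inoculum replaced by cycloheximide medium with compound at 12 concentrations from 1 nM to 100 μM. Incubated 70 h at 37 °C, stained, and inclusions counted by fluorescence microscopy. Three runs; IC50 from variable-slope sigmoidal fit. Azithromycin 20 nM as positive control.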

For another data set, the system named is HL. The data set is described as §1. The note with it: hl, 72 h, 50 µM. Put shortly: as §2

As to `C=C[C@](C)(O)CC[C@H]1C(=C)CC[C@H]2C(C)(C)CCC[C@]12C`, the inhibition at 50 µM in the data set on Chlamydia pneumoniae [1] was 60%. For the same molecule, in data set [2], the viability at 72 h, 50 µM was 88.6%. The IC50 in the data set on Chlamydia pneumoniae [3] worked out at 35.5 µM.

Regarding `CCC1=CC2CN3CCc4c([nH]c5ccccc45)[C@@](C(=O)OC)(C2)C13`, in the data set with Chlamydia pneumoniae [1], the inhibition at 50 µM worked out at 68.1%. Further, the viability at 72 h, 50 µM in data set [2] was found to be 88.9%. For the same molecule, the IC50 in the data set on Chlamydia pneumoniae [3] worked out at 52.6 µM.

For the molecule `O=c1cc(-c2ccccc2)oc2cc(O)cc(O)c12` [CHRYSIN], the Activity result in the data set with HL is “Toxic”.

In the case of `CC1=C2C(=O)[C@H]3[C@@H](CC=C4C[C@@H](O)CC[C@@]43C)[C@@H]2CC[C@]12O[C@@H]1C[C@H](C)CN[C@H]1[C@H]2C` [JERVINE], in the data set with Chlamydia pneumoniae [1], the inhibition at 50 µM came to 74.8%. Besides, in data set [2], the viability at 72 h, 50 µM is 89.3%. Further, the IC50 in the data set with Chlamydia pneumoniae [3] was 25.6 µM.

Regarding `COc1c(C)c2c(c(O)c1C/C=C(\C)CCC(=O)O)C(=O)OC2` [MYCOPHENOLIC ACID], in the data set with Chlamydia pneumoniae [1], the inhibition at 50 µM was 98%. In addition, the viability at 72 h, 50 µM in data set [2] amounted to 86.6%. In the data set with Chlamydia pneumoniae [3] (K7, 70 h), this molecule yielded an MIC90 of 1 µM (≈ 0.32 µg/mL). Besides, the IC50 with Chlamydia pneumoniae [3] is 0.31 µM.

Turning to `COc1ccc2ccc(=O)oc2c1CC=C(C)C` [OSTHOLE], the Activity result with HL is reported as “Toxic”.

Regarding `OC1c2ccccc2N=C2CCCN21` (stereo not drawn) [PEGANOLE], the inhibition at 50 µM in the data set with Chlamydia pneumoniae [1] is 66.2%. Besides, the viability at 72 h, 50 µM in data set [2] stood at 95.2%. The molecule further had an IC50 in the data set on Chlamydia pneumoniae [3] of 35.1 µM.
